Assay outcomes as filed in PubChem.
E-selectin induc: induces E-selectin expression in human endothelial cells; P16581; HUVEC E-selectin immunofluorescence imaging; normalized: neutral wells 0, TNF-alpha wells 100; activation, % at 7.58 µM; 260,000 compounds, 0.37% hits; AID 686992;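 active means mean E-selectin-positive cell signal at least 10% of the positive control, reached in at least 60% of replicates, without over 20% cell loss; inconclusive means no rule given, readout overlaps actives, possibly toxicity-flagged; inactive means the rest, including those meeting only one limit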
Target sequence (P16581 whole entry, looked up): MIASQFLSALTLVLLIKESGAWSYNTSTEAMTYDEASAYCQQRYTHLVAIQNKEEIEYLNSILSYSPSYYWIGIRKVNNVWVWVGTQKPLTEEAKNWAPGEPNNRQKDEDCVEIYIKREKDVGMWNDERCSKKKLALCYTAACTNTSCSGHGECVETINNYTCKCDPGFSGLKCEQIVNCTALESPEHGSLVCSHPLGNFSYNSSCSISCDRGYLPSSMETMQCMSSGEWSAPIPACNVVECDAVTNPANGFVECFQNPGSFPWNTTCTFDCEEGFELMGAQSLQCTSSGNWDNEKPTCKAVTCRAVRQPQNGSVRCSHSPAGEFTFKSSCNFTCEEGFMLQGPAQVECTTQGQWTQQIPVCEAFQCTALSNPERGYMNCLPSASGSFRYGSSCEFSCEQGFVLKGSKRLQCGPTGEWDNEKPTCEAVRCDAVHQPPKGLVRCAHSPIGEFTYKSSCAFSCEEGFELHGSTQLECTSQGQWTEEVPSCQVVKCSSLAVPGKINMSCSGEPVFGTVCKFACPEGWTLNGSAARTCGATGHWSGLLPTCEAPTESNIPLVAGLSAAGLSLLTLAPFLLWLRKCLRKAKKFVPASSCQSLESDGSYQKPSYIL
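System: HUVEC / Compound: single concentration / Signal: immunofluorescence imaging / Read-out: percent E-selectin-positive cells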
Env fusion inh: inhibitors of HIV Env-mediated cell fusion | AID 651610 | inhibition, % at 12.3 µM | HeLa-JRFL Env/CEM21 cell fusion, luciferase | 360,000 compounds, 1.1% hits;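 active means mean replicate inhibition score of at least 50 and every replicate individually at or above 50; inconclusive means only one of the two criteria met; inactive means mean below 50 and not all replicates reaching 50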
CFTR F508del cor: CFTR F508del correction in bronchial cells. CFBE cells, YFP halide quenching; stimulated with forskolin plus potentiator P3; % fluorescence drop versus neutral controls. activity (quench increase), % at 7.58 µM. 350,000 compounds, 0.36% hits. AID 720511;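 active means mean added fluorescence quench of at least 8% versus neutral control, with both replicates also reaching 8%; inconclusive means only one of the mean or replicate conditions met; inactive means mean below 8% and not both replicates reaching 8%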;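 further: cells transiently co-express mutant CFTR-F508del with the halide-sensitive YFP; corrector assay measuring rescue of mutant channel to the surface after 24 h compound exposure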
S100A4 MyoIIA: inhibitors of human S100A4 binding to myosin IIA peptide. AID 652163. 360,000 compounds, 0.14% hits. inhibition, % at 10.7 µM. S100A4/TAMRA-MyoIIA peptide fluorescence polarization;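 active means mean inhibition of at least 70% across replicates, with every replicate also reaching that level; inconclusive means mean inhibition reaches 70% but some replicates fall short; inactive means mean inhibition below 70%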
Target sequence (P26447 whole entry, looked up): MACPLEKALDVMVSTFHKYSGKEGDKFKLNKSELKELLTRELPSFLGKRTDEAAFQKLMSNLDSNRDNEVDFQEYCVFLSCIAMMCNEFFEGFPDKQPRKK
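incubation = readout 5 min after mixing, signal stable up to 60 min | system = S100A4 monomer protein | buffer or medium = HEPES pH 7.2 with CaCl2, KCl, NaCl, DTT, Triton | benchmarks = neutral control DMSO, positive control TFP | also added = fluorescent myosin IIA peptide, 5 nM | compound dosing = one concentration per compound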
FGF22 binding: FGF22 (human) thermal shift binding; Q9HCT0; recombinant FGF22 thermal shift, SYPRO orange fluorescence; percent of sucrose octasulfate shift, DMSO zero; activity (Tm shift, normalised), % at 9.99 µM; 340,000 compounds, 1.5% hits; AID 651658;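 active means mean Tm shift, scaled 0 neutral to 100 positive control, at about 1.3% or above, every replicate too, limit read from the data; inconclusive means no clear call, values can overlap the other calls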
Of the large screens only hits and unclear results are named; the others gave an inactive call; [ ] = remark or other dose. In the library only some 2.7% were active in any assay of this set; here they are far more common.

CO[C@H]1CN(C)C(=O)c2ccc(NS(=O)(=O)C3CCCCC3)cc2OC[C@H](C)NC[C@@H]1C	none (no result: Env fusion inh)
CCOC(=O)[C@@H]1[C@H]2COc3cc(OC)ccc3[C@H]2N2C(=O)N(c3cccc(F)c3)C(=O)[C@@]12C	Env fusion inh 95
C/C(=N/NC(=O)c1cc(-c2ccc(Br)s2)[nH]n1)c1ccco1	FGF22 binding 1.4 (no result: E-selectin induc)
C[C@H](CO)N1C[C@H](C)[C@H](CN(C)S(=O)(=O)c2ccc(F)cc2)Oc2ncc(Br)cc2C1=O	none
O=C(Nc1ccccn1)c1ccc(C(=O)c2ccccc2)cc1	none (no result: E-selectin induc)
COc1ccc(CCN2C(=O)c3[nH]nc(-c4ccccc4O)c3C2c2cccc(O)c2)cc1OC (configuration not stated)	Env fusion inh 75 (no result: E-selectin induc, CFTR F508del cor, S100A4 MyoIIA, FGF22 binding)
C[C@H](CO)N1C[C@H](C)[C@@H](CN(C)S(=O)(=O)c2ccc(Cl)cc2)Oc2ccc(NC(=O)Nc3cccc4ccccc34)cc2CC1=O	none
CCOC(=O)Cc1csc(NC(=O)COc2ccc(C)cc2)n1	FGF22 binding 43.2 (no result: E-selectin induc)
COC(=O)c1ccc(CNCC(=O)Nc2ccc(C(=O)OC)cc2)cc1	FGF22 binding 43.4 (no result: E-selectin induc)
O=C1Nc2ccccc2/C1=N\N=C\C1=C(N2CCOCC2)C(=C\c2ccccc2)/CC1	Env fusion inh 64.0 (no result: E-selectin induc, CFTR F508del cor, S100A4 MyoIIA, FGF22 binding)
CCC(=O)N/N=C/c1ccc(-c2ccc([N+](=O)[O-])cc2)o1	none (no result: E-selectin induc)
O=C(C[C@@H]1C[C@@H]2c3cc(NC(=O)Nc4ccccc4)ccc3O[C@@H]2[C@H](CO)O1)NCc1cccnc1	none (no result: S100A4 MyoIIA)
CO[C@H]1CN(C)C(=O)c2cc(NC(=O)c3cccc(F)c3)ccc2OC[C@H](C)NC[C@H]1C	none (no result: Env fusion inh)
O=C(Cc1ccncc1)NCC[C@H]1CC[C@@H](NC(=O)C2CCCCC2)[C@@H](CO)O1	none
CCOC(=O)C1C(=O)OC(C)(C)C1C(CC)C(=O)c1ccccc1 (configuration not stated)	none
Cc1ccc(Cc2cnc(N3C(=N)SC(C)C3=O)s2)cc1 (configuration not stated)	FGF22 binding 43.2
CCCNC(=O)[C@@H]1[C@@H](CO)[C@@H]2Cn3c(ccc(-c4ccccc4F)c3=O)[C@@H]2N1C(C)=O	none (no result: Env fusion inh, FGF22 binding)
C[C@H]1CN([C@@H](C)CO)C(=O)c2cc(NC(=O)NC3CCCCC3)ccc2O[C@@H]1CN(C)S(=O)(=O)c1ccc(Cl)cc1	E-selectin induc 449 (no result: Env fusion inh)
COc1ccc(NC(=O)N(C)C[C@H]2Oc3ccc(NC(=O)Cc4ccccc4)cc3C(=O)N([C@H](C)CO)C[C@H]2C)cc1	none (no result: S100A4 MyoIIA, FGF22 binding)
O=C(NC(=O)c1ccccc1)Nc1ccccn1	Env fusion inh 67.8
NCC[C@@H]1CC[C@H](NC(=O)C2CC2)[C@H](CO)O1	none (no result: Env fusion inh, FGF22 binding)
Cn1cnc(S(=O)(=O)N[C@H]2C=C[C@H](CC(=O)NCC3CC3)O[C@@H]2CO)c1	none
Cc1ccc(S(=O)(=O)Nc2ccc3c(c2)C(=O)N([C@@H](C)CO)C[C@H](C)[C@@H](CN(C)C)OCCCC[C@@H](C)O3)cc1	none
COc1ccc(Cl)cc1S(=O)(=O)N1CCN=C1Cc1ccccc1	none
COc1cccc(C(=O)Nc2cc(S(=O)(=O)N3CCCCC3)ccc2OC)c1	FGF22 binding 43.4
CC1=C(SCc2ccccc2)C(=O)c2ccccc2C1=O	none
O=[N+]([O-])c1ccc(N=Nc2c(Cl)cc(O)cc2Cl)cc1	Env fusion inh 85, CFTR F508del cor 10
CCOc1ccc(C(=O)COC(=O)Cc2n[nH]c(=O)c3ccccc23)cc1	CFTR F508del cor 13
COc1ccc(CCC(C)NCC2CCCCC2)cc1 (configuration not stated)	none (no result: E-selectin induc, CFTR F508del cor)
O=C(NC1CCCC1)[C@H]1[C@H](CO)[C@H]2Cn3c(ccc(C4=CCCCC4)c3=O)[C@@H]1N2CC1CC1	none (no result: Env fusion inh)
COC(=O)C1C(c2ccc(N(C)C)cc2)C(C(=O)OC)S(=O)(=O)CS1(=O)=O (configuration not stated)	FGF22 binding 43
O=C(N/N=C/c1ccccc1O)c1ccc2c(c1)OCO2	none
Cc1ccc(Cn2ncc3c(N4CCN(c5ccc(C)cc5)CC4)ncnc32)cc1	Env fusion inh 91 (no result: E-selectin induc, CFTR F508del cor, S100A4 MyoIIA, FGF22 binding)
COc1cccc(-c2nnc3sc(C4CCCCC4)nn23)c1	Env fusion inh 123 (no result: E-selectin induc, CFTR F508del cor, S100A4 MyoIIA, FGF22 binding)
C[C@H](NC(=O)C[C@@H]1C[C@H]2c3cc(NS(C)(=O)=O)ccc3O[C@H]2[C@H](CO)O1)c1ccccc1	none
COc1ccc2c3c([nH]c2c1)[C@H](CO)N(C(=O)CN1CCOCC1)CC31CN(C(=O)NC(C)C)C1	none (no result: Env fusion inh, S100A4 MyoIIA)
COc1ccc(CNC(=O)C[C@@H]2C[C@H]3c4cc(NC(=O)C5CCC5)ccc4O[C@H]3[C@H](CO)O2)cc1	none
Cc1c(C(=O)NC(=S)NCC(C)C)oc2ccccc12	none (no result: CFTR F508del cor)
O=C(Cn1cc(COc2c(F)c(F)c(Br)c(F)c2F)nn1)c1ccc(O)cc1	FGF22 binding 1.8
Cc1ccc(OCC(=O)Nc2c3c(nn2C(C)(C)C)CS(=O)(=O)C3)cc1	Env fusion inh 57.7
CC(C)NC(=O)N(C)C[C@H]1Oc2c(NC(=O)Nc3ccc(C(F)(F)F)cc3)cccc2C(=O)N([C@@H](C)CO)C[C@H]1C	Env fusion inh 56[16.7 µM] (no result: E-selectin induc, FGF22 binding)
COCCNC(=O)C[C@@H]1C[C@H]2c3cc(NC(=O)Cc4ccncc4)ccc3O[C@H]2[C@@H](CO)O1	none
C[C@@H]1CN([C@@H](C)CO)C(=O)c2cccc(NC(=O)CCCCCC(=O)Nc3ccccc3N)c2O[C@@H]1CN(C)C(=O)Nc1ccccc1	none (no result: Env fusion inh, CFTR F508del cor, S100A4 MyoIIA, FGF22 binding)
COc1cccc(S(=O)(=O)N[C@@H]2C=C[C@@H](CC(=O)NC3CCC3)O[C@H]2CO)c1	none
O=C(c1ccc(Cl)cc1)N1CCCCC(Sc2nnc(-c3ccc4c(c3)OCO4)o2)C1=O (configuration not stated)	Env fusion inh 60 (no result: E-selectin induc, CFTR F508del cor, S100A4 MyoIIA, FGF22 binding)
COc1ccc(NC(=O)NCCCN2CCN(c3ccccc3F)CC2)cc1	none
COc1ccc(CCC(C)NCc2ccc(F)cc2)cc1 (configuration not stated)	Env fusion inh inconclusive (no result: E-selectin induc)
Cc1ccc(Cl)cc1NC(=O)Nc1cccs1	FGF22 binding 43.0
NC(=O)N=Nc1c2[nH]c3ccccc3nc-2c2ccccc12	CFTR F508del cor 22 (no result: E-selectin induc)
CC(C)(C)c1ccc(Cn2nnc3c(=O)[nH]c(C4CCCN(C(=O)Cc5cccs5)C4)nc32)cc1 (configuration not stated)	Env fusion inh 63 (no result: E-selectin induc, CFTR F508del cor, S100A4 MyoIIA, FGF22 binding)
C[C@H]1CN([C@@H](C)CO)C(=O)c2cc(NC(=O)Nc3ccc4c(c3)OCO4)ccc2O[C@@H]1CN(C)Cc1ccc(-c2ccccc2)cc1	none
O=C(Nc1cccc(C(=O)O)c1)Nc1ccc2c(c1)OCO2	Env fusion inh 83.2 (no result: E-selectin induc)
